Screens (PubChem)
AHR act = activates the human aryl hydrocarbon receptor; P35869; AHR-responsive luciferase reporter cells, luminescence; activation, % at 5 µM; 320,000 tested, 2.5% active; in the data active means activation above about 47%
Target sequence (P35869 whole entry, looked up): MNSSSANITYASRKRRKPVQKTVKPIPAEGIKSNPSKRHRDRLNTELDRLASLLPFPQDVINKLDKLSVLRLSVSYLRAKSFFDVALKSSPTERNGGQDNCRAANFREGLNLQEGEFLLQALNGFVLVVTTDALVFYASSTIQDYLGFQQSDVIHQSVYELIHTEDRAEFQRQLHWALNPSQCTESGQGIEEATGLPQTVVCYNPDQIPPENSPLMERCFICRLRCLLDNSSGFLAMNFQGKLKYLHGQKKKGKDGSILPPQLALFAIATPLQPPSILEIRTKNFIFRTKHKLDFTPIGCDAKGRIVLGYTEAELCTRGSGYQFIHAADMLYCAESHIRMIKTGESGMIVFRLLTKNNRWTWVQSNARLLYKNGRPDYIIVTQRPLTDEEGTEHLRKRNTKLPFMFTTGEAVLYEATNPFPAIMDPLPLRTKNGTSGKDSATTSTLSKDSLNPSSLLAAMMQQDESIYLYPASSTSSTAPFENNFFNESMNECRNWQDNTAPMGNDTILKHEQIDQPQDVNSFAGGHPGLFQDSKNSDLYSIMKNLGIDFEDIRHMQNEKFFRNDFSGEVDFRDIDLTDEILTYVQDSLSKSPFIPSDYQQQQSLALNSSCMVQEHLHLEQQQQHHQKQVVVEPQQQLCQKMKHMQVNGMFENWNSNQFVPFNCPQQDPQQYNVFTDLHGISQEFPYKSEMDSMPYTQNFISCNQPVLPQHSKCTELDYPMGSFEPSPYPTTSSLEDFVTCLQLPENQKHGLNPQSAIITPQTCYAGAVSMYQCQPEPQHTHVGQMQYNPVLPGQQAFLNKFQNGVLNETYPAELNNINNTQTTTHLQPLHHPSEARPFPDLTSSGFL
SR-BI uptake up = SR-BI HDL lipid transfer activation; 320,000 tested, 0.096% active; activation, % at 12.5 µM; AID 504775; CHO ldlA[mSR-BI] cells, DiI-HDL uptake fluorescence, 3 h; 100 = double the neutral-control signal;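 active means mean replicate activation of at least 60% and every replicate at or above 60%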
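System: CHO ldlA[mSR-BI] cells / Medium: HEPES-buffered (25 mM, pH 7.4) F12 plus 0.5% BSA / Probe or stimulus: labelled HDL, 10 µg/mL / Doses: single compound concentration, delivered by pin transfer / Schedule: 3 h, 37 °C / Measured by: DiI fluorescence, bottom read / Measure: cell-associated DiI fluorescence as measure of HDL uptake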
FXN GAA850 act = activators of GAA850 frataxin (FXN) promoter; activation, % at 6 µM; HEK293 lucGAA850 FXN promoter luciferase reporter, 24 h; percent of 10 µM SAHA response; 360,000 tested, 0.56% active; AID 540364;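 active means activation above the average of all compounds screened plus 3 SD, cutoff fixed separately per campaign, cut at about 7.5% in these data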
ABCB6 inh 2 = human ABCB6 transporter inhibition. K562-ABCB6 porphyrin accumulation, flow cytometry, 1 h; hits give low values. fluorescence ratio to DMSO, % at 10 µM. 360,000 tested, 0.19% active;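 active means fluorescence ratio to DMSO below 75%, the collection mean minus 3 SD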;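 further: signal is porphyrin accumulated inside mitochondria; lower ratio means ABCB6 inhibition with less porphyrin fluorescence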
SR-BI HDL uptake = blocks mouse SR-BI lipid uptake from DiI-HDL; 320,000 tested, 0.96% active; ldlA[mSR-BI] CHO cells, DiI-HDL uptake fluorescence, 3 h; AID 488896; Q61009; inhibition, % at 12.5 µM;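 active means mean replicate inhibition of at least 70% and a set share of replicates each scoring 70 or more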
HIF activator = HIF pathway transcriptional activation | AID 1910 | activation, % at 7.5 µM (by protocol) | 300,000 tested, 0.32% active | U2OS HRE-luciferase reporter, luminescence; normalized: DMSO 0%, desferrioxamine 100%;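 active means mean activation of at least 10% of the iron chelator positive control signal, with at least half of replicates also reaching 10%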
Large screens that a line does not name were inactive. Hits are enriched below; roughly 3.9% of the tested compounds scored in any of these assays.

COc1ccccc1Cc1c(-c2ccc(Cl)cc2)nc2c(Cl)cc(C(F)(F)F)cn12	none (no result: AHR act, SR-BI uptake up, FXN GAA850 act, SR-BI HDL uptake, HIF activator)
COc1cc(/C=N/NC(=O)c2cccnc2)cc(Br)c1O	none
COc1cccc(C(=O)N/N=c2/oc3ccccc3cc2C(N)=O)c1	none
CCC1=[N+](CC(=O)c2ccc(C)cc2)CCn2c(C)ccc21	AHR act 71
COc1cc2c(cc1OC)/C(=C/C(=O)c1ccc(OC)c([N+](=O)[O-])c1)NCC2	SR-BI HDL uptake 85.4 (no result: AHR act)
COCCn1c(SCC(=O)Nc2nc3ccccc3s2)nnc1-c1ccoc1C	none
CCOc1ccccc1N1CC(C(=O)NNC(=O)c2cc(OC)c(OC)c(OC)c2)CC1=O (centres undefined)	none (no result: HIF activator)
O=c1c2[nH]c3ccccc3c2ncn1CCN1CCCCC1	AHR act 71.6
Cn1c(-c2ccc(F)c(F)c2)cc2onc(-c3ccccc3)c2c1=O	none (no result: HIF activator)
COc1ccc(-c2c/c(=N\c3nc(-c4ccccc4)c(C)s3)c3ccccc3o2)cc1O	SR-BI HDL uptake 80
COc1ccc(NC(=O)c2cc(-c3ccc(F)cc3OC)n[nH]2)cc1OC	none (no result: AHR act, SR-BI uptake up, SR-BI HDL uptake, HIF activator)
COc1ccc([C@H]2CC(=O)C=C(c3cccc4c3Oc3ccccc3S4)C2)cc1OC	SR-BI HDL uptake 80 (no result: HIF activator)
O=S(=O)(c1ccccc1)N1c2cc(Cl)ccc2Oc2nc3ccccc3nc21	AHR act 74 (no result: HIF activator)
COc1cccc2[nH]c3c(N4CCC(C)CC4)ncnc3c12	AHR act 60
CC(=O)/C(N=Nc1cc(C)ccc1O)=C(\C)O	AHR act 56.2
Fc1ccc(Nc2ncnc3sc4c(c23)CCC4)cc1F	AHR act 49
Nc1ccccc1SC(CC(=O)c1ccccc1)c1cccc([N+](=O)[O-])c1 (centres undefined)	FXN GAA850 act 11 (no result: AHR act, SR-BI uptake up, SR-BI HDL uptake, HIF activator)
CC(=O)c1c(C)[nH]c(C(=O)NC2CCSc3ccccc32)c1C (centres undefined)	none
NCCNC(=O)Cc1cccc(NC(=O)Cc2ccc(Nc3ncnc4c3ncn4[C@@H]3O[C@H](CO)[C@@H](O)[C@H]3O)cc2)c1	FXN GAA850 act 10
CC(C)(C)c1ccc(OCC(O)CN2CCCC2)cc1 (centres undefined)	none
CCOC(=O)C1=C(C)NC(=S)NC1c1ccc(OCC(=O)N2CCCCC2)cc1 (centres undefined)	SR-BI HDL uptake 73.4
O=C(Cc1ccccc1[N+](=O)[O-])Nc1ccc2c(c1)OCO2	AHR act 61.4
CCCCOc1ccc(C(=O)NCC(=O)N(C)CC(=O)Nc2ccc(N3CCOCC3)cc2)cc1	SR-BI HDL uptake 82.4
Cn1cc(C(=O)c2ccc(Cl)cc2Cl)cc1C(=O)N/N=C(\N)COc1cccc(C(F)(F)F)c1	SR-BI HDL uptake 81
Clc1ccccc1-c1cccc2nccn12	none (no result: AHR act, SR-BI uptake up, SR-BI HDL uptake, HIF activator)
O=[N+]([O-])c1ccc2c(c1)-c1ccccc1C2=NO	none (no result: AHR act, HIF activator)
O=C(CNC(=S)N(Cc1ccccc1)Cc1ccccc1F)NCCc1ccc(Cl)cc1	none
COc1cc(C(=O)NCCc2nc3ccccc3n2C)cc(OC)c1OC	HIF activator 95
C=C(C)CN(CC)C(=O)CSc1nc2ncc(Cl)cc2[nH]1	AHR act 68.8
C/C(=N/NC(=O)c1cccs1)c1cccc(NC(=O)C2CC2)c1	none
CC(=O)c1c(-c2ccc(C)cc2)nc2c3ccccc3ccn12	AHR act 59
COc1ccccc1C(=O)NC(=S)Nc1ccccc1N1CCCC1	AHR act 53, SR-BI HDL uptake 75
CCOc1ccc(C(=O)Nc2ccc(N3CCCC3)cc2)cc1	SR-BI HDL uptake 77.2
Nc1nc(NCc2ccco2)nc(Nc2ccc(F)cc2)c1[N+](=O)[O-]	AHR act 113
CCN1CCCC1CNC(=O)c1cc2cc(F)ccc2[nH]1 (centres undefined)	AHR act 67
COc1ccccc1-c1cc(C(F)(F)F)nc(S(=O)(=O)CCCC(=O)Nc2cccnc2Cl)n1	none (no result: AHR act, HIF activator)
CCn1c(CSc2nccn2C)nc2cc(C(=O)O)ccc21	none
c1cncc(-c2nnc3n2N=C(c2cccs2)CS3)c1	none
CCOC(=O)/C(=C\c1ccc(C)cc1)NC(=O)c1ccccc1	ABCB6 inh 2 70.0
Cc1cc(C)c2c(-n3cccc3)c(NC(=O)OC(C)C)sc2n1	AHR act 66 (no result: HIF activator)
CCOc1ccc(C(=O)NC(=S)Nc2cccnc2)cc1[N+](=O)[O-]	none
Cn1nc(C(=O)Nc2ccc(Br)cc2)cc1C(=O)Nc1ccc(Br)cc1	AHR act 65
CCc1nnc(NC(=O)c2cccnc2SC)s1	AHR act 51
CC1(C)NC(=O)N(CC(O)CN(c2ccccc2)S(=O)(=O)c2ccccc2)C1=O (centres undefined)	none
Cc1nc2cc(NCc3ccc(Cl)cc3)ccc2n1C	none (no result: SR-BI uptake up, SR-BI HDL uptake)
O=C1c2ccccc2C(=O)N1CSc1nnc2c3ccccc3n(CCc3ccccc3)c2n1	none
COC(=O)c1cc2c(ccn2-c2ccc(F)cc2)n1CC(=O)N1CCN(C(=O)c2ccco2)CC1	SR-BI HDL uptake inconclusive (no result: HIF activator)
Cc1cc(C(=O)Nc2ccccc2N2CCOCC2)ccc1[N+](=O)[O-]	AHR act 72.1
COc1ccc(/C=C2/SC(=S)N(CCCC(=O)N3CCN(C)CC3)C2=O)cc1	none
COc1ccc(OC)c2[nH]c(C(=O)O)cc12	none
CCOC(=O)c1sc(=S)n(C)c1NC(=O)c1cccc(Br)c1	none (no result: SR-BI uptake up, SR-BI HDL uptake)
C/C=C(\C)C(=O)OC(C)(C)[C@@H]1Cc2cc3ccc(=O)oc3cc2O1	none (no result: HIF activator)
CC(=O)Nc1ccc(NC(=O)c2csc([C@@H]3C[C@H](O)[C@@H](CO)O3)n2)cc1	none (no result: AHR act, SR-BI uptake up, SR-BI HDL uptake, HIF activator)
Cc1cc(-c2n[nH]c(=S)n2Cc2ccco2)n(C)n1	SR-BI uptake up 61
O=c1[nH]c(=O)n(Cc2ccccc2)c2c1C(C(F)(F)F)(C(F)(F)F)N=C(c1ccco1)N2	none
Cc1ccc(C(=O)n2c3ccccc3c3ccccc32)cc1	SR-BI HDL uptake 74.1
COc1ccc(/C=N/Nc2ncnc3sc4c(c23)CCCC4)cc1OC	HIF activator 10
O=C(NC(=S)Nc1ccccc1N1CCCC1)c1ccc(F)cc1	AHR act 71
O=C(NC1CC1)C1=C[C@@H](c2ccccc2)C[C@@H](OCc2ccc(CO)cc2)O1	none
CCN(CC)CCOc1ccc(Br)cc1	none
Cn1c(-c2nnn(-c3ccc(F)cc3)n2)cc2ccccc21	AHR act 68.7 (no result: SR-BI uptake up, FXN GAA850 act, ABCB6 inh 2, SR-BI HDL uptake)
Cc1nn(C)c(C)c1CN(C)S(=O)(=O)c1ccc(F)cc1	none (no result: SR-BI uptake up, SR-BI HDL uptake)
Cc1[nH]n(-c2ccccc2)c(=O)c1/C=N/NC(=O)c1cccc(F)c1	SR-BI HDL uptake 132.4
